Measured values from ChEMBL document CHEMBL4020742, “Design and optimization of purine derivatives as in vivo active PDE10A inhibitors” (Bioorg Med Chem, 2017).
Activity calls are given as the source filed them. The rule behind the calls is not given here.

Tests used:
CYP2C9 [1] = biological target: T1, CYP2C9 (Homo sapiens, UniProt P11712); assay: (§1) Inhibition of CYP2C9 in human microsomes at 10 uM using diclofenac as substrate preincubated for 5 mins followed by NADPH addition measured 20 mins relative to control; assay type: ADME; conditions: human microsomes, probe diclofenac, read-out: TDI
How it was run: (§2)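 Pooled human microsomes (0.2 mg/mL) in 100 mM phosphate pH 7.4 with a probe cocktail: midazolam 10 µM, dextromethorphan 10 µM, diclofenac 20 µM, phenacetin 100 µM, mephenytoin 100 µM. Test compound was 10 µM; organic solvent was under 1%. After 5 min preincubation at 37 °C, 1 mmol/L NADPH was added and the reaction ran 20 min, keeping substrate conversion below 20%. Metabolite formation was expressed relative to PBS control.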

Cytochrome P450 2C9 [2] = biological target: T2, Cytochrome P450 2C9 (Homo sapiens, UniProt P11712); assay: (§3) […] of CYP2C9 in human microsomes at 10 uM using diclofenac as substrate preincubated for 5 mins followed by NADPH addition measured 20 mins relative to control; assay type: ADME; conditions: microsomes, 20 min, 10 µM
[3] = biological target: T3, cAMP and cAMP-inhibited cGMP 3',5'-cyclic phosphodiesterase 10A (Homo sapiens, UniProt Q9Y233); assay: (§4) Inhibition of recombinant human N-terminal GST-tagged PDE10A1 (2 to 789 residues) expressed in baculovirus infected Sf9 cells at 5 uM using fluorescein-labeled cAMP as substrate preincubated for 15 mins followed by substrate addition measured after 30 mins by IMAP fluorescence polarization assay relative to control
How it was run: (§5)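 Recombinant PDE4A1A, PDE2A1 or PDE10A1 was incubated with compound (1% DMSO, duplicate) for 15 min at RT. Fluorescein-cAMP was then added for 30 min at RT, and the reaction was stopped with IMAP binding reagent (1 h, dark). FP was read at Ex485/Em535. Inhibition was set against no-enzyme and DMSO controls. IC50 came from a four-parameter logistic fit; values are the mean of at least two measurements.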

Cytochrome P450 3A4 = Cytochrome P450 3A4 (Homo sapiens, UniProt P08684); assay: (§6) Time-dependent inhibition of CYP3A4 in human microsomes at 10 uM using midazolam as substrate preincubated for 5 mins followed by NADPH addition measured 20 mins relative to control; assay type: ADME; conditions: microsomes, 20 min, 10 µM
CYP1A2 [4] = biological target: T4, CYP1A2 (Homo sapiens, UniProt P05177); assay: Inhibition of CYP1A2 in human microsomes at 10 uM using phenacetin as substrate preincubated for 5 mins followed by NADPH addition measured 20 mins relative to control; assay type: ADME; conditions: probe phenacetin, read-out: TDI; how it was run: as §2
T4 sequence (P05177 whole entry): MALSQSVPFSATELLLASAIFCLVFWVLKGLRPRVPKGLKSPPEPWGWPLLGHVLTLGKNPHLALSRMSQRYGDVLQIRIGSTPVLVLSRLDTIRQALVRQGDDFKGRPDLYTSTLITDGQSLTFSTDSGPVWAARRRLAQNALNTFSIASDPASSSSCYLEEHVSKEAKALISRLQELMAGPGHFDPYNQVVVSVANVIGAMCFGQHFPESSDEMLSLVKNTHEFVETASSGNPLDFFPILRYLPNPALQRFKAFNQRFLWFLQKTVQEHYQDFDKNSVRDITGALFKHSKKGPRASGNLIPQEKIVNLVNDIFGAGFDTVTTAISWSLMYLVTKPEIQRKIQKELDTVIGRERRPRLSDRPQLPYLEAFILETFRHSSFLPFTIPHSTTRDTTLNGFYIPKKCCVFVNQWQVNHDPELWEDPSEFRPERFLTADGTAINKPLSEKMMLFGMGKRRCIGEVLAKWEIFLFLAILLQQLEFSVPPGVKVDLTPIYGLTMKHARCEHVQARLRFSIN

Cytochrome P450 1A2 = biological target: T5, Cytochrome P450 1A2 (Homo sapiens, UniProt P05177); assay: (§7) Time-dependent inhibition of CYP1A2 in human microsomes at 10 uM using phenacetin as substrate preincubated for 5 mins followed by NADPH addition measured 20 mins relative to control; assay type: ADME; conditions: microsomes, 20 min, 10 µM
T5 sequence (P05177 whole entry): T4 sequence (P05177 whole entry)

Cytochrome P450 2C19 [5] = biological target: T6, Cytochrome P450 2C19 (Homo sapiens, UniProt P33261); assay: (§8) Inhibition of CYP2C19 in human microsomes at 10 uM using mephenytoin as substrate preincubated for 5 mins followed by NADPH addition measured 20 mins relative to control; assay type: ADME; conditions: microsomes, 20 min, 10 µM; how it was run: as §2
[6] = Half life in human liver microsomes at 1 uM preincubated for 5 mins followed by NADPH addition measured up to 30 mins by LC-MS/MS analysis; assay type: ADME, microsome
How it was run: (§9)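 Liver microsomes (0.5 mg/mL) plus 1 µM compound were preincubated 5 min at 37 °C in 0.1 M phosphate buffer pH 7.4 containing EDTA and MgCl₂. NADPH started the reaction. Samples at 0, 5, 10 and 30 min were quenched with cold acetonitrile containing tinidazole internal standard and centrifuged. Parent remaining was quantified by LC/MS/MS.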

[7] = Half life in mouse liver microsomes at 1 uM preincubated for 5 mins followed by NADPH addition measured up to 30 mins by LC-MS/MS analysis; assay type: ADME, microsome; how it was run: as §9
Cytochrome P450 2D6 [8] = biological target: T7, Cytochrome P450 2D6 (Homo sapiens, UniProt P10635); assay: (§10) […] of CYP2D6 in human microsomes at 10 uM using dextromethorphan as substrate preincubated for 5 mins followed by NADPH addition measured 20 mins relative to control; assay type: ADME; conditions: microsomes, 20 min, 10 µM
PDE2A1 = PDE2A1 (Homo sapiens, UniProt O00408); assay: as §4, with “N-terminal FLAG-tagged PDE2A1” for “N-terminal GST-tagged PDE10A1”, “to 941” for “to 789”, “at 1” for “at 5”; conditions: probe fluorescein-labeled cAMP; how it was run: as §5
[9] = biological target: T3, cAMP and cAMP-inhibited cGMP 3',5'-cyclic phosphodiesterase 10A; assay: Inhibition of recombinant human N-terminal GST-tagged PDE10A1 (2 to 789 residues) expressed in baculovirus infected Sf9 cells using fluorescein-labeled cAMP as substrate preincubated for 15 mins followed by substrate addition measured after 30 mins by IMAP fluorescence polarization assay; how it was run: as §5
Cytochrome P450 2C19 [10] = biological target: T6, Cytochrome P450 2C19; assay: (§11) […] of CYP2C19 in human microsomes at 10 uM using mephenytoin as substrate preincubated for 5 mins followed by NADPH addition measured 20 mins relative to control; assay type: ADME; conditions: microsomes, 20 min, 10 µM
CYP2D6 [11] = biological target: T8, CYP2D6 (Homo sapiens, UniProt P10635); assay: (§12) Inhibition of CYP2D6 in human microsomes at 10 uM using dextromethorphan as substrate preincubated for 5 mins followed by NADPH addition measured 20 mins relative to control; assay type: ADME; conditions: human microsomes, probe dextromethorphan, read-out: TDI; how it was run: as §2
CYP3A4 [12] = biological target: T9, CYP3A4 (Homo sapiens, UniProt P08684); assay: Inhibition of CYP3A4 in human microsomes at 10 uM using midazolam as substrate preincubated for 5 mins followed by NADPH addition measured 20 mins relative to control; assay type: ADME; conditions: human microsomes, probe midazolam, read-out: TDI; how it was run: as §2
Cytochrome P450 2C9 [13] = biological target: T2, Cytochrome P450 2C9; assay: as §1; assay type: ADME; conditions: microsomes, 20 min, 10 µM; how it was run: as §2
CYP3A4 [14] = biological target: T9, CYP3A4; assay: as §6; assay type: ADME; conditions: human microsomes, probe midazolam, read-out: TDI
Rattus norvegicus [15] = assay: Antipsychotic activity in Sprague-Dawley rat assessed as inhibition of PCP-induced hyperlocomotion at 50 mg/kg, po pretreated for 30 mins followed by PCP addition measured after 5 mins for 1.5 hrs by open field test; assay type: functional, organism-based
How it was run: (§13)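 Male SD rats (200-250 g), acclimated at least 1 week. Drug was given p.o. in sterile saline with 0.5% Tween 80 and 0.2% CMC-sodium, 30 min before PCP 5 mg/kg i.p. Rats were placed in a 40×40×45 cm open-field arena 5 min after PCP and video-tracked for 90 min. Read-out was total distance travelled, reported as mean ± SEM.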

CYP1A2 [16] = biological target: T4, CYP1A2; assay: as §7; assay type: ADME; conditions: human microsomes, probe phenacetin, read-out: TDI
Rattus norvegicus [17] = assay: Antipsychotic activity in Sprague-Dawley rat assessed as inhibition of PCP-induced hyperlocomotion at 10 mg/kg, po pretreated for 30 mins followed by PCP addition measured after 5 mins for 1.5 hrs by open field test; assay type: functional, organism-based; how it was run: as §13
Rattus norvegicus [18] = assay: Antipsychotic activity in Sprague-Dawley rat assessed as inhibition of PCP-induced prepulse inhibition deficit at 50 mg/kg, po pretreated for 30 mins followed by PCP addition measured after 5 mins to 10 mins; assay type: functional, organism-based
How it was run: (§14)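 Male SD rats (200-250 g) were dosed p.o. in saline with 0.5% Tween 80 and 0.2% CMC-sodium, 30 min before PCP 5 mg/kg i.p. Acoustic startle PPI was tested in startle chambers 5-10 min after PCP. Startle magnitude was the mean of pulse-alone trials. n = 11-16 per group; mean ± SEM; ANOVA with post hoc tests.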

CYP2D6 [19] = biological target: T8, CYP2D6; assay: as §10; assay type: ADME; conditions: human microsomes, probe dextromethorphan, read-out: TDI
CYP2C19 [20] = biological target: T10, CYP2C19 (Homo sapiens, UniProt P33261); assay: as §11; assay type: ADME; conditions: human microsomes, probe mephenytoin, read-out: TDI
Cytochrome P450 2D6 [21] = biological target: T7, Cytochrome P450 2D6; assay: as §12; assay type: ADME; conditions: microsomes, 20 min, 10 µM; how it was run: as §2
Rattus norvegicus [22] = assay: Antipsychotic activity in Sprague-Dawley rat assessed as inhibition of PCP-induced prepulse inhibition deficit at 10 mg/kg, po pretreated for 30 mins followed by PCP addition measured after 5 mins to 10 mins; assay type: functional, organism-based; how it was run: as §14
CYP2C9 [23] = biological target: T1, CYP2C9; assay: as §3; assay type: ADME; conditions: human microsomes, probe diclofenac, read-out: TDI
CYP2C19 [24] = biological target: T10, CYP2C19; assay: as §8; assay type: ADME; conditions: human microsomes, probe mephenytoin, read-out: TDI; how it was run: as §2

T1 sequence (P11712 whole entry): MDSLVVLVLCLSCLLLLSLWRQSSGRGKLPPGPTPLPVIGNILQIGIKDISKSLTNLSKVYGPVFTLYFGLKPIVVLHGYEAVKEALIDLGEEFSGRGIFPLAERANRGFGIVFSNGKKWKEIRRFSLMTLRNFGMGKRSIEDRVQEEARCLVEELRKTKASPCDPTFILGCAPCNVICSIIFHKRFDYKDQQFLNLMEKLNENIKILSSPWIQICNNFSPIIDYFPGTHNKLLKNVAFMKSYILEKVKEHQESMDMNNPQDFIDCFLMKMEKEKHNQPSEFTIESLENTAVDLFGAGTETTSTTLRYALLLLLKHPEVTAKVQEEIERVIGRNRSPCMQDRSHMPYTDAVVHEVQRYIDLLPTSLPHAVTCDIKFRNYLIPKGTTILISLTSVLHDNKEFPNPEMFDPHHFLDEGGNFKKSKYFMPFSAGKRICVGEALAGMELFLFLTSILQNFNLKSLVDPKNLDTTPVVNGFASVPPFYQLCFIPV
T2 sequence (P11712 whole entry, the tested form may be a part): as the sequence (P11712 whole entry) above
T3 sequence (Q9Y233 whole entry, the tested form may be a part): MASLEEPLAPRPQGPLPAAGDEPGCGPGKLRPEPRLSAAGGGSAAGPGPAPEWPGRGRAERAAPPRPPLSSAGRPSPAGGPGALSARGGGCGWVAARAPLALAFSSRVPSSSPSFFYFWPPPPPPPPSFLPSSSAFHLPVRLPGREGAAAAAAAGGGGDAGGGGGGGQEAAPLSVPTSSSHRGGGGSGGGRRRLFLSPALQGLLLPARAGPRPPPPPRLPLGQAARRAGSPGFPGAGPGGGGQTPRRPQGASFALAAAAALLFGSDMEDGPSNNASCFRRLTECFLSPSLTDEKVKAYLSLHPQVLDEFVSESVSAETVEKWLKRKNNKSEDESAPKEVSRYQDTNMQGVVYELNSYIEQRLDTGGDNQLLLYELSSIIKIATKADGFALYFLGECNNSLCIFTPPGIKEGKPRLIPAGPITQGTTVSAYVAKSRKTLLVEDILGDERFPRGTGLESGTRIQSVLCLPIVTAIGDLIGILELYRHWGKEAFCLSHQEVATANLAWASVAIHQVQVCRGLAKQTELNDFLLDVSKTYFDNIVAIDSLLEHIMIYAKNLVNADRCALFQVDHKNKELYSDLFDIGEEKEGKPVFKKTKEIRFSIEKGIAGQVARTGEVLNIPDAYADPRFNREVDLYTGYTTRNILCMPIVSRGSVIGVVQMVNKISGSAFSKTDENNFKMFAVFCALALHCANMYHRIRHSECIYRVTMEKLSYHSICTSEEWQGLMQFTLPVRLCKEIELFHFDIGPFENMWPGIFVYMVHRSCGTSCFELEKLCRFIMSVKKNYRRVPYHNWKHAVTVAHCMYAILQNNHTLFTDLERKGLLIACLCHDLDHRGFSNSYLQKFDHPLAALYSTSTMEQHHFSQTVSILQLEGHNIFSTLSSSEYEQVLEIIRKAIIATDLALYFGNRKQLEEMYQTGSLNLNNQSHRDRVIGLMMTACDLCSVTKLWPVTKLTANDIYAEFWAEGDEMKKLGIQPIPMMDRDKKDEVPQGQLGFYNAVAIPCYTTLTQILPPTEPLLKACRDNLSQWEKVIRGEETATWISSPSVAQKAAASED
T8 sequence (P10635 whole entry): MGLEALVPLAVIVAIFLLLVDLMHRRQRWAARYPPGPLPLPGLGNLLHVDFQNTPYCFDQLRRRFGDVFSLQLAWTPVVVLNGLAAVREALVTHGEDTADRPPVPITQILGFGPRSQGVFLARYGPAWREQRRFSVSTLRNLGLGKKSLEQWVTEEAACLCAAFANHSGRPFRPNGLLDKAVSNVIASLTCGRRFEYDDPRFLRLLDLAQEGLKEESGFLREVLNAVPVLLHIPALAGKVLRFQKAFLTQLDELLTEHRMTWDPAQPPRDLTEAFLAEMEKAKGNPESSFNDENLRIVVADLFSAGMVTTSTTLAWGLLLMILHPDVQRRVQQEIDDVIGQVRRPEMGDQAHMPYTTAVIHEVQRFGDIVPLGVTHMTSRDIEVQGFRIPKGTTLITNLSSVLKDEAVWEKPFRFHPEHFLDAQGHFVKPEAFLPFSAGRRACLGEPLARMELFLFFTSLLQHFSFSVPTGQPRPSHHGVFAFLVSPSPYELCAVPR
T6 sequence (P33261 whole entry): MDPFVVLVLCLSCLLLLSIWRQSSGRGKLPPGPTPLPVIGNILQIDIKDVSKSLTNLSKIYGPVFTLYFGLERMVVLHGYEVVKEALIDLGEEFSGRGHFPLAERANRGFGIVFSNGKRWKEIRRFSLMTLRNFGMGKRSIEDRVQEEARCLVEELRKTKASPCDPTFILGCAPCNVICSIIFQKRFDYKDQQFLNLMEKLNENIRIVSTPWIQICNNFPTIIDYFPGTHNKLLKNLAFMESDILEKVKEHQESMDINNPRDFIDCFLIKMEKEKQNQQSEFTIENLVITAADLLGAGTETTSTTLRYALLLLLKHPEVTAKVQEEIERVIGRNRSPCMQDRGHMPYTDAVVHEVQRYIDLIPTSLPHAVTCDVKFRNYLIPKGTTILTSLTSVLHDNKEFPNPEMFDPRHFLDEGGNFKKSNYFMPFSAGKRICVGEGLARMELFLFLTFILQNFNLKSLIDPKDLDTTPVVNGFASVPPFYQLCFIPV
T10 sequence (P33261 whole entry): as above
T9 sequence (P08684 whole entry): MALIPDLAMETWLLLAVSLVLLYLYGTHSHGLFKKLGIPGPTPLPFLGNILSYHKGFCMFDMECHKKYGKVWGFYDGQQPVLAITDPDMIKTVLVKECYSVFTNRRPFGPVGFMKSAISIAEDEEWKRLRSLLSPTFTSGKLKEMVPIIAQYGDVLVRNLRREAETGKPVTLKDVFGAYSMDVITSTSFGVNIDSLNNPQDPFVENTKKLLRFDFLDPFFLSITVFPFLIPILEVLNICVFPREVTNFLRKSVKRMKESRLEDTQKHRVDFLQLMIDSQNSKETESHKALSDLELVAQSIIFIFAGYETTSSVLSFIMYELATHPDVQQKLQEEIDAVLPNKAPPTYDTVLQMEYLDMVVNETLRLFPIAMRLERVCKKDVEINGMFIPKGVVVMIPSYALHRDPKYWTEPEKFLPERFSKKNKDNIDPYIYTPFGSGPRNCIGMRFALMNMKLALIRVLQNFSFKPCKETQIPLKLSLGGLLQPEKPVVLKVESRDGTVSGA
PDE2A1, sequence (O00408 whole entry, the tested form may be a part): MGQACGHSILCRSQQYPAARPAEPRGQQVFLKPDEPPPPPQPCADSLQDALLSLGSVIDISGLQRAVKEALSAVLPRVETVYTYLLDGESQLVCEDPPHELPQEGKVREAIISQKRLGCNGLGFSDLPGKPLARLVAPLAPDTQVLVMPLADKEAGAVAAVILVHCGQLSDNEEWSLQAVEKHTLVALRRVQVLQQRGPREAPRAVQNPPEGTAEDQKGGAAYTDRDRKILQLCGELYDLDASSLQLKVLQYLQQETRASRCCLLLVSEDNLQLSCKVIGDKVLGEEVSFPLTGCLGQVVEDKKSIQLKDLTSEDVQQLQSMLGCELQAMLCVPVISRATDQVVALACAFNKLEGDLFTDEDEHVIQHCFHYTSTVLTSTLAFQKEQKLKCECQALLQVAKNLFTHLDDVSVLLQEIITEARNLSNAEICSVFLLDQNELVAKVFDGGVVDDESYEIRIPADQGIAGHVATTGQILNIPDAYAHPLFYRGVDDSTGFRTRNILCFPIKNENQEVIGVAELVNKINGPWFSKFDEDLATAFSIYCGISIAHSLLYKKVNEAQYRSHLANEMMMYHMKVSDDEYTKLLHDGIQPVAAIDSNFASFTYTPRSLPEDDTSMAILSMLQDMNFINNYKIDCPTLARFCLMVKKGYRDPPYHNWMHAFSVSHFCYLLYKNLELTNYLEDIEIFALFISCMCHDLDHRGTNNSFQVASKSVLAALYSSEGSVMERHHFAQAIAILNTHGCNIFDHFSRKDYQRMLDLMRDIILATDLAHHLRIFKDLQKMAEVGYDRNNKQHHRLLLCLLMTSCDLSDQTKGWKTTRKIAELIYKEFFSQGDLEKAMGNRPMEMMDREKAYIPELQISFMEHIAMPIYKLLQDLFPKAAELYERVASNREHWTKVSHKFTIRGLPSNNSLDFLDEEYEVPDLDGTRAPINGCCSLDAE
T7 sequence (P10635 whole entry): as the sequence (P10635 whole entry) above
Cytochrome P450 3A4, sequence (P08684 whole entry): as the sequence (P08684 whole entry) above

Row | SMILES | inhibition at 20 min, 10 µM (CYP2C9 [1]) | TDI (Cytochrome P450 2C9 [2]) | inhibition [3] | TDI (Cytochrome P450 3A4) | inhibition at 20 min, 10 µM (CYP1A2 [4]) | TDI (Cytochrome P450 2C19 [5]) | half-life at 1 µM [6] | half-life at 1 µM [7] | inhibition at 0.5 h, 1 µM (PDE2A1) | IC50 [9] | inhibition at 20 min, 10 µM (CYP2D6 [11]) | inhibition at 20 min, 10 µM (CYP3A4 [12]) | inhibition at 20 min, 10 µM (CYP1A2 [16]) | inhibition at 20 min, 10 µM (CYP2D6 [19]) | inhibition at 20 min, 10 µM (CYP2C19 [20]) | further results
1 | COc1ccc(-c2ccc(CNc3c(C)nc4c(N5CCOCC5)nccn34)cc2)cc1OC | 41% | Not Active | 92% | Not Active | 29% | Not Active | 18.2 min | 12.8 min | 5% | 0.452 µM | 24% | 42% |  |  |  | TDI (Cytochrome P450 1A2): Not Active; TDI (Cytochrome P450 2D6 [8]): Not Active; TDI (Cytochrome P450 2C19 [10]): Not Active
2 | Cc1nc2c(N3CCOCC3)ncnc2n1Cc1ccc(-c2cncnc2)cc1 |  | Not Active | 97% |  | 12% | Not Active | 49.5 min | 69.3 min | 4% | 0.076 µM |  | 22% | 10% | 30% | 90% | TDI (Cytochrome P450 2C9 [13]): Not Active; inhibition at 20 min, 10 µM (CYP3A4 [14]): 20%; inhibition (Rattus norvegicus [15]): inactive; inhibition (Rattus norvegicus [17]): Active; inhibition (Rattus norvegicus [18]): inactive; TDI (Cytochrome P450 2D6 [21]): Not Active; inhibition (Rattus norvegicus [22]): Active
3 | Cc1cc(-c2ccc(Cn3c(C)nc4c(N5CCOCC5)ncnc43)cc2)ccn1 | 18% |  | 98% | Not Active | 34% |  | 18.2 min | 23.9 min |  | 0.056 µM | 6% | 12% | 30% | 60% | 70% | inhibition at 20 min, 10 µM (CYP2C9 [23]): 10%; inhibition at 20 min, 10 µM (CYP2C19 [24]): 21%
